Results taken from ChEMBL document CHEMBL3351726 (J Med Chem, 2014).
Residues, ends and D or L forms follow the SMILES beside them.

Assays:
[1] = Retention time of the compound measured over 30 mins at flow rate of 1 mL/min by HPLC; format: physicochemical; conditions: 0.5 h
How it was run: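 Reversed-phase analytical HPLC or LC−MS on a SymmetryShield RP18 column (5 μm, 4.6 × 150 mm). Gradient 10−60% B over 30 min at 1 mL/min; A = 0.1% TFA in water, B = 0.1% TFA in acetonitrile.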

[2] = Retention time of the compound measured over 15 mins at flow rate of 1 mL/min by HPLC
HEK293 = experiment: Selectivity ratio of IC50 for rat Nav1.2 expressed in HEK-293 cells to IC50 for human Nav1.7 expressed in HEK-293 cells; format: cell-based

Compound	Retention_time [1] [min]	Retention_time [2] [min]	Ratio IC50 (HEK293)
CSCC[C@@H]1NC(=O)CNC(=O)[C@H](CCC(=O)O)NC(=O)[C@@H]2CSSC[C@H](NC(=O)[C@@H](N)Cc3ccc(O)cc3)C(=O)N[C@@H](CCC(N)=O)C(=O)N[C@@H](CCCCN)C(=O)N[C@@H](Cc3c[nH]c4ccccc34)C(=O)N[C@@H](CCSC)C(=O)N[C@@H](Cc3c[nH]c4ccccc34)C(=O)N[C@@H]([C@@H](C)O)C(=O)N[C@H]3CSSC[C@H](NC(=O)[C@H](C(C)C)NC1=O)C(=O)N[C@@H](CCCNC(=N)N)C(=O)N[C@@H](CC(C)C)C(=O)N[C@@H](Cc1c[nH]c4ccccc14)C(=O)N[C@H](C(=O)N[C@@H](CCCCN)C(=O)N[C@@H](CCCCN)C(=O)N[C@@H](CCCCN)C(=O)N[C@@H](CC(C)C)C(=O)N[C@@H](Cc1c[nH]c4ccccc14)C(=O)O)CSSC[C@H](NC(=O)[C@H](CCCCN)NC(=O)[C@H](CCCNC(=N)N)NC(=O)[C@H](CCC(=O)O)NC(=O)[C@H](CO)NC(=O)[C@H](CC(=O)O)NC3=O)C(=O)N2	14.54	9.35	
CSCC[C@@H]1NC(=O)[C@H](Cc2c[nH]c3ccccc23)NC(=O)[C@H](CCCCN)NC(=O)[C@H](CCC(N)=O)NC(=O)[C@@H](NC(=O)[C@@H](N)Cc2ccc(O)cc2)CSSC[C@@H]2NC(=O)[C@@H]3CSSC[C@@H](C(=O)N[C@@H](CCCCN)C(=O)N[C@@H](CCCCN)C(=O)N[C@@H](CCCCN)C(=O)N[C@@H](CC(C)C)C(=O)N[C@@H](Cc4c[nH]c5ccccc45)C(=O)O)NC(=O)[C@H](Cc4c[nH]c5ccccc45)NC(=O)[C@H](CC(C)C)NC(=O)[C@H](CCCNC(=N)N)NC(=O)[C@H](CSSC[C@H](NC(=O)[C@H]([C@@H](C)O)NC(=O)[C@H](Cc4c[nH]c5ccccc45)NC1=O)C(=O)N[C@@H](CC(=O)O)C(=O)N[C@@H](CO)C(=O)N[C@@H](CCC(=O)O)C(=O)N[C@@H](CCCNC(=N)N)C(=O)N[C@@H](CCCCN)C(=O)N3)NC(=O)[C@H](C(C)C)NC(=O)[C@H](CC(C)C)NC(=O)CNC(=O)[C@H](CCC(=O)O)NC2=O	15.44	9.87	26
CC[C@H](C)[C@H](NC(=O)[C@@H](NC(=O)[C@H](CCCCN)NC(=O)[C@H](CCCCN)NC(=O)[C@@H]1CSSC[C@@H]2NC(=O)[C@H](CCCCN)NC(=O)[C@H](CCCNC(=N)N)NC(=O)[C@H](CCC(=O)O)NC(=O)[C@H](CO)NC(=O)[C@H](CC(=O)O)NC(=O)[C@@H]3CSSC[C@H](NC(=O)[C@H](C(C)C)NC(=O)[C@H](CCSC)NC(=O)CNC(=O)[C@H](CCC(=O)O)NC(=O)[C@H](CSSC[C@H](NC(=O)[C@@H](N)Cc4ccc(O)cc4)C(=O)N[C@@H](CCC(N)=O)C(=O)N[C@@H](CCCCN)C(=O)N[C@@H](Cc4c[nH]c5ccccc45)C(=O)N[C@@H](CCSC)C(=O)N[C@@H](Cc4c[nH]c5ccccc45)C(=O)N[C@@H]([C@@H](C)O)C(=O)N3)NC2=O)C(=O)N[C@@H](CCCNC(=N)N)C(=O)N[C@@H](CC(C)C)C(=O)N[C@@H](Cc2c[nH]c3ccccc23)C(=O)N1)[C@@H](C)CC)C(=O)O	18.47	9.44	2
CSCC[C@@H]1NC(=O)CNC(=O)[C@H](CCC(=O)O)NC(=O)[C@@H]2CSSC[C@H](NC(=O)[C@@H](N)Cc3ccc(O)cc3)C(=O)N[C@@H](CCC(N)=O)C(=O)N[C@@H](CCCCN)C(=O)N[C@@H](Cc3c[nH]c4ccccc34)C(=O)N[C@@H](CCSC)C(=O)N[C@@H](Cc3c[nH]c4ccccc34)C(=O)N[C@@H]([C@@H](C)O)C(=O)N[C@H]3CSSC[C@H](NC(=O)[C@H](C(C)C)NC1=O)C(=O)N[C@@H](CCCNC(=N)N)C(=O)N[C@@H](CC(C)C)C(=O)N[C@@H](Cc1c[nH]c4ccccc14)C(=O)N[C@H](C(=O)N[C@@H](CCCCN)C(=O)N[C@@H](CCCCN)C(=O)N[C@@H](CCCCN)C(=O)N[C@@H](CC(C)C)C(=O)N[C@@H](Cc1c[nH]c4ccccc14)C(N)=O)CSSC[C@H](NC(=O)[C@H](CCCCN)NC(=O)[C@H](CCCNC(=N)N)NC(=O)[C@H](CCC(=O)O)NC(=O)[C@H](CO)NC(=O)[C@H](CC(=O)O)NC3=O)C(=O)N2	14.78	9	
CC[C@H](C)[C@H](NC(=O)[C@H](CCCCN)NC(=O)[C@H](CCCCN)NC(=O)[C@@H]1CSSC[C@@H]2NC(=O)[C@H](CCCCN)NC(=O)[C@H](CCCNC(=N)N)NC(=O)[C@H](C)NC(=O)[C@H](CO)NC(=O)[C@H](CC(=O)O)NC(=O)[C@@H]3CSSC[C@H](NC(=O)[C@H](C(C)C)NC(=O)[C@H](CC(C)C)NC(=O)CNC(=O)[C@H](CCC(=O)O)NC(=O)[C@H](CSSC[C@H](NC(=O)[C@@H](N)Cc4ccc(O)cc4)C(=O)N[C@@H](CCC(N)=O)C(=O)N[C@@H](CCCCN)C(=O)N[C@@H](Cc4c[nH]c5ccccc45)C(=O)N[C@@H](CCSC)C(=O)N[C@@H](Cc4c[nH]c5ccccc45)C(=O)N[C@@H]([C@@H](C)O)C(=O)N3)NC2=O)C(=O)N[C@@H](CCCNC(=N)N)C(=O)N[C@@H](CC(C)C)C(=O)N[C@@H](Cc2c[nH]c3ccccc23)C(=O)N1)C(=O)N[C@H](C(=O)N[C@@H](Cc1c[nH]c2ccccc12)C(=O)O)[C@@H](C)CC (HELM PEPTIDE1{Y.C.Q.K.W.M.W.T.C.D.S.A.R.K.C.C.E.G.L.V.C.R.L.W.C.K.K.I.I.W}$PEPTIDE1,PEPTIDE1,2:R3-16:R3|PEPTIDE1,PEPTIDE1,9:R3-21:R3|PEPTIDE1,PEPTIDE1,15:R3-25:R3$$$V2.0)	15.83	9.29	9
[H][C@]12CSSC[C@@H](C(=O)N[C@@H](CCCCN)C(=O)N[C@@H](CCCCN)C(=O)N[C@H](C(=O)N[C@H](C(=O)O)[C@@H](C)CC)[C@@H](C)CC)NC(=O)[C@H](Cc3c[nH]c4ccccc34)NC(=O)[C@H](CC(C)C)NC(=O)[C@H](CCCNC(=N)N)NC(=O)[C@]3([H])CSSC[C@]([H])(NC(=O)[C@]([H])([C@@H](C)O)NC(=O)[C@H](Cc4c[nH]c5ccccc45)NC(=O)[C@H](CCSC)NC(=O)[C@H](Cc4c[nH]c5ccccc45)NC(=O)[C@H](CCCCN)NC(=O)[C@H](CCC(N)=O)NC(=O)[C@@H](NC(=O)[C@@H](N)Cc4ccc(O)cc4)CSSC[C@]([H])(NC1=O)C(=O)N[C@@H](CCC(=O)O)C(=O)NCC(=O)N[C@@H](CC(C)C)C(=O)N[C@@H](C(C)C)C(=O)N3)C(=O)N[C@@H](CC(=O)O)C(=O)N[C@@H](CO)C(=O)N[C@@H](C)C(=O)N[C@@H](CCCNC(=N)N)C(=O)N[C@@H](CCCCN)C(=O)N2 (HELM PEPTIDE1{Y.C.Q.K.W.M.W.T.C.D.S.A.R.K.C.C.E.G.L.V.C.R.L.W.C.K.K.I.I}$PEPTIDE1,PEPTIDE1,2:R3-16:R3|PEPTIDE1,PEPTIDE1,9:R3-21:R3|PEPTIDE1,PEPTIDE1,15:R3-25:R3$$$V2.0)	12.58	7.9	
[H][C@]12CSSC[C@@H](C(=O)N[C@@H](CCCCN)C(=O)N[C@@H](CCCCN)C(=O)N[C@H](C(=O)N[C@@H](CC(C)C)C(=O)N[C@@H](Cc3c[nH]c4ccccc34)C(=O)O)[C@@H](C)CC)NC(=O)[C@H](Cc3c[nH]c4ccccc34)NC(=O)[C@H](CC(C)C)NC(=O)[C@H](CCCNC(=N)N)NC(=O)[C@]3([H])CSSC[C@]([H])(NC(=O)[C@]([H])([C@@H](C)O)NC(=O)[C@H](Cc4c[nH]c5ccccc45)NC(=O)[C@H](CCSC)NC(=O)[C@H](Cc4c[nH]c5ccccc45)NC(=O)[C@H](CCCCN)NC(=O)[C@H](CCC(N)=O)NC(=O)[C@@H](NC(=O)[C@@H](N)Cc4ccc(O)cc4)CSSC[C@]([H])(NC1=O)C(=O)N[C@@H](CCC(=O)O)C(=O)NCC(=O)N[C@@H](CC(C)C)C(=O)N[C@@H](C(C)C)C(=O)N3)C(=O)N[C@@H](CC(=O)O)C(=O)N[C@@H](CO)C(=O)N[C@@H](C)C(=O)N[C@@H](CCCNC(=N)N)C(=O)N[C@@H](CCCCN)C(=O)N2 (HELM PEPTIDE1{Y.C.Q.K.W.M.W.T.C.D.S.A.R.K.C.C.E.G.L.V.C.R.L.W.C.K.K.I.L.W}$PEPTIDE1,PEPTIDE1,2:R3-16:R3|PEPTIDE1,PEPTIDE1,9:R3-21:R3|PEPTIDE1,PEPTIDE1,15:R3-25:R3$$$V2.0)	15.95	9.54	20
[H][C@]12CSSC[C@@H](C(=O)N[C@@H](CCCCN)C(=O)N[C@@H](CCCCN)C(=O)N[C@@H](CCCCN)C(=O)N[C@H](C(=O)N[C@@H](CC(C)C)C(=O)N[C@@H](Cc3c[nH]c4ccccc34)C(=O)O)[C@@H](C)CC)NC(=O)[C@H](Cc3c[nH]c4ccccc34)NC(=O)[C@H](CC(C)C)NC(=O)[C@H](CCCNC(=N)N)NC(=O)[C@]3([H])CSSC[C@]([H])(NC(=O)[C@]([H])([C@@H](C)O)NC(=O)[C@H](Cc4c[nH]c5ccccc45)NC(=O)[C@H](CCSC)NC(=O)[C@H](Cc4c[nH]c5ccccc45)NC(=O)[C@H](CCCCN)NC(=O)[C@H](CCC(N)=O)NC(=O)[C@@H](NC(=O)[C@@H](N)Cc4ccc(O)cc4)CSSC[C@]([H])(NC1=O)C(=O)N[C@@H](CCC(=O)O)C(=O)NCC(=O)N[C@@H](CC(C)C)C(=O)N[C@@H](C(C)C)C(=O)N3)C(=O)N[C@@H](CC(=O)O)C(=O)N[C@@H](CO)C(=O)N[C@@H](C)C(=O)N[C@@H](CCCNC(=N)N)C(=O)N[C@@H](CCCCN)C(=O)N2 (HELM PEPTIDE1{Y.C.Q.K.W.M.W.T.C.D.S.A.R.K.C.C.E.G.L.V.C.R.L.W.C.K.K.K.I.L.W}$PEPTIDE1,PEPTIDE1,2:R3-16:R3|PEPTIDE1,PEPTIDE1,9:R3-21:R3|PEPTIDE1,PEPTIDE1,15:R3-25:R3$$$V2.0)	15.88	9.05	33
